Compounds with a hit are over-represented: about 1.4% of the library has one in this group of screens.
Tn7 DDE FP: DD(E)-Tn7 binding inhibition, primary FP screen | hit rate 0.13% among 370,000 | FP displacement of FITC-Tn7 peptide from fibrin DD(E); 0% = median of compound wells per plate | inhibition, % at 8.3 µM | AID 720508 | P02675;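 active = inhibition above the mean of compounds falling within the control limits plus 3 SD of them, cut at about 14% in these data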;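 also: 0% = plate median of compound wells and 100% = 10 µM Aha-Tn7 peptide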
Target sequence (P02675 whole entry, looked up): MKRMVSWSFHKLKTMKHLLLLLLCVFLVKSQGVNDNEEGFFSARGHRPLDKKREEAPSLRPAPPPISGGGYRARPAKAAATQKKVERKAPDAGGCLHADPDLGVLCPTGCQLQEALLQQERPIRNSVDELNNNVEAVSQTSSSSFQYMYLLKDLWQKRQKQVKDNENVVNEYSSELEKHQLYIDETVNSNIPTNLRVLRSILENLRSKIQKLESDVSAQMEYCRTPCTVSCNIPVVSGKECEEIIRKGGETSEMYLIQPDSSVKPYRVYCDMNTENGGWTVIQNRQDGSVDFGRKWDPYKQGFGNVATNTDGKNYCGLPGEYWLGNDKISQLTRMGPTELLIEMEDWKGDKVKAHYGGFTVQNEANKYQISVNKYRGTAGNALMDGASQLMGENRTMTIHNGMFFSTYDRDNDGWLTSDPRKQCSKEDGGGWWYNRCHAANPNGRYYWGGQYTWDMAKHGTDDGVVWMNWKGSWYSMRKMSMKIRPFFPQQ
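System: human fibrin DD(E); quantity: Fibrin-DD(E) at 2 µM final; also added: fluorescent Tn7 probe at 0.1 µM; compound dosing: single nominal test concentration of 8.3 µM per compound; schedule: 10 min preincubation, 3 h with tracer, room temperature; detection: fluorescence polarization of the labelled Tn7 tracer; repeats: one replicate per compound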
CAL PDZ FP-1: inhibitors of human CAL PDZ peptide binding. Q9HD26. hit rate 0.02% among 330,000. purified CAL PDZ, TMR-peptide fluorescence polarization, 1 h. inhibition, % at 20 µM;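 active = highest replicate inhibition of at least 40%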;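 also: plate controls were DMSO neutral control wells for no effect and unlabeled competitor peptide control wells for full effect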
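material = purified tagged CAL PDZ domain construct (CerCALP) | compound dosing = 20 µM, one dose | times = 1 h at RT | measured by = fluorescence polarization from S- and P-plane intensities, G-factor corrected | read-out = inhibition from polarization loss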
Arrestin-AP2 inh: inhibitors of human beta-arrestin and AP2 interaction; FITC-arrestin peptide / GST-AP2 beads, flow cytometry; AP2 beta2 appendage carries R879A mutation; inhibition, % at 10 µM; AID 504490; hit rate 0.31% among 340,000;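 active = inhibition above a set limit, near 3 SD of compounds lacking own fluorescence, cut at about 54% in these data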;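 also: plate controls were DMSO wells for no effect and 5 µM unlabelled arrestin peptide for full effect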
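System: GST-AP2 R879A glutathione beads | Also added: FITC-arrestin peptide, 50 nM | Times: 12 min plus 1 h, RT | Signal: Bead flow cytometry, FITC channel | Buffer or medium: PBS with 0.05% Tween 20 and 0.1% BSA | Read-out basis: Percent drop in bead-associated FITC signal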
CAL PDZ FP-2: CAL PDZ (human) peptide binding inhibition | inhibition, % at 24.9 µM | purified CAL PDZ, TMR-peptide fluorescence polarization, 1 h | hit rate 0.92% among 300,000 | Q9HD26 | AID 602252;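 active = mean inhibition of at least 30% with at least half of replicates also reaching 30%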;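 also: 0% = DMSO neutral control and 100% = excess unlabeled competitor peptide PRC23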
Tn6 DDE FP: DD(E)-Tn6 binding inhibition, primary FP screen; P02675; Fibrin DD(E) TRITC-Tn6 fluorescence polarization displacement; inhibition, % at 8.3 µM; hit rate 0.21% among 370,000;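 active = inhibition above a per-campaign cutoff: mean of compounds within control limits plus 3 SD, cut at about 15% in these data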;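 also: 0% = median of all compound wells on the plate and 100% = blocking peptide control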
The depositor's hits bear a star; nt = no result given; + = active, no number.

SMILES	Tn7 DDE FP	CAL PDZ FP-1	Arrestin-AP2 inh	CAL PDZ FP-2	Tn6 DDE FP
COc1ccccc1OCCC(=O)OCC(=O)Nc1ccc2c(c1)OCO2	3.0	0.3	10.6	-1.9	8.9
COc1ccc(S(=O)(=O)N2CCOCC2)cc1NC(=O)CN1CCCCCC1	0.9	31.9	-3.0	35.6*	-3.8
COc1ccc(OC)c(NC(=S)N2CCN(Cc3ccccc3)CC2)c1	-1.6	-2.5	7.4	-4.6	1.6
CN(C(=O)COC(=O)c1ccc(Br)c(S(=O)(=O)N2CCOCC2)c1)C1CCCCC1	1.7	12.0	-14.7	+	4.5
COc1ccc(NS(=O)(=O)c2ccc3nc(COc4cccc5ccccc45)[nH]c3c2)cc1	4.9	-0.2	4.9	nt	6.0
COc1ccc2c(c1)CCCN2C(=O)C1CCCN(S(=O)(=O)c2c(C(C)C)cc(C(C)C)cc2C(C)C)C1 (stereo not given)	7.4	nt	nt	nt	1.0
CC(=O)Nc1ccc(NC(=O)C(C)N(C)CC(=O)Nc2ccccc2Br)cc1 (stereo not given)	-2.5	-1.7	31.9	33.1*	-3.0
CCOC(=O)C1=C(CC)Nc2ccccc2N/C1=N\S(=O)(=O)c1cccc(C(C)=O)c1	-0.7	0.4	-6.1	55.1*	0.4
Cc1ccc(-c2cc(-c3nnc(SCC(=O)NC4CCCCC4)n3N)[nH]n2)cc1	-0.3	nt	nt	nt	-3.7
O=C(CCc1ccccc1)N[C@H]1/C(=N/O)CCC[C@]12C(=O)N(Cc1ccccc1)c1ccccc12	4.5	nt	nt	nt	-0.9
O=C(CN1CCc2ccccc21)NN1CC(=O)N(c2ccc(Cl)cc2)CC1=O	-1.9	-0.5	-0.1	-4.3	4.6
COc1ccccc1Oc1coc2cc(OC(=O)N3CCOCC3)ccc2c1=O	6.2	101.9*	-0.4	-2.3	0.6
O=C(Nc1ccccc1)OC1CCC2CC1CCC2OC(=O)Nc1ccccc1 (stereo not given)	-2.0	-0.8	16.3	31.6*	-0.4
[O-][n+]1cccc2cccc(O)c21	-2.4	-0.1	8.9	48.9*	-3.6
COc1cc(-c2csc(N3CCC(C(N)=O)CC3)n2)cc(OC)c1OC	-3.0	nt	nt	nt	-1.2
CCCC1CCC2(CCC(=O)N2CCOC)CC1 (stereo not given)	0.3	nt	nt	nt	-3.4
CC1CN(C(=O)c2cc(S(=O)(=O)N3CCCCC3)ccc2Cl)CC(C)O1 (stereo not given)	-4.8	-0.1	-3.9	39.1*	-4.2
Cc1cccc(-c2nc(N)nc(N)n2)c1	1.5	0.4	-13.3	33.8*	5.5
Cn1c(Cc2cccs2)nnc1SCC(=O)Nc1ccc2c(c1)OCCO2	-3.7	nt	nt	nt	-1.0
COc1ccc(-c2nc(N)ncc2-c2ccc(OC)c(OC)c2)c(O)c1	5.4	nt	6.2	58.9*	-2.5
Cc1c(C(=O)N2CCOCC2)c(S(=O)(=O)Nc2ccc(C(C)C)cc2)c(C)n1C	-11.8	-1.1	-16.0	48.3*	-1.2
CC(C)c1ccc(COc2ccc(C(=O)N3CCOCC3)cc2)cc1	-13.7	-2.7	-1.8	-2.5	-0.6
O=C(COC(=O)c1cc(S(=O)(=O)N2CCOCC2)ccc1Cl)Nc1ccc2c(c1)OCO2	-2.4	-2.1	-7.9	78.9*	3.8
CN(C(=O)CSc1cn(CC(=O)N2CCOCC2)c2ccccc12)c1ccccc1	0.8	-0.7	-9.7	34.7*	0.2
CCOC(=O)[C@@]12CN(C(=O)OC(C)(C)C)CC=C1N(Cc1ccc(OC)cc1)C(=O)[C@H]2CC(=O)N1CCC(c2ccccc2)CC1	3.6	nt	nt	nt	-2.4
SMILES	Tn7 DDE FP	CAL PDZ FP-1	Arrestin-AP2 inh	CAL PDZ FP-2	Tn6 DDE FP
Cc1ccccc1NS(=O)(=O)c1cccc(C(=O)Nc2cccc(C(=O)O)c2)c1	-5.5	-0.4	15.5	-5.8	-2.6
CC(Sc1nnnn1C)C(=O)Nc1ccc2c(c1)OCCO2 (stereo not given)	-4.3	-0.8	-3.8	43.9*	1.4
CC(=O)N1c2ccc(S(=O)(=O)N3CCC(C(=O)Nc4ccccn4)CC3)cc2CC1C (stereo not given)	9.4	-3.7	-7.2	-2.2	6.2
CC(Oc1ccccc1)C(=O)N1CCc2ccccc2C1 (stereo not given)	2.9	-0.3	-12.4	nt	-3.9
CN[C@H]1C[C@@H](c2ccccc2Br)N(C(C)=O)C[C@H]1CO	-2.9	nt	nt	nt	4.2
C[C@H](CO)N1C[C@H](C)[C@@H](CN(C)Cc2ccc(C(=O)O)cc2)Oc2ccc(NS(=O)(=O)c3cn(C)cn3)cc2C1=O	0.0	0.4	-0.9	-0.5	-5.1
CCN1CCCCC(NC(=O)c2ccccc2C)C1=O (stereo not given)	2.1	nt	nt	nt	6.7
O=C(CCCCn1c(=O)[nH]c2ccccc2c1=O)NCCC1=CCCCC1	10.9	-1.0	-0.6	83.3*	7.8
COC(=O)Cc1nnc(Nc2cccc(C)c2)c2ccccc12	-7.0	-0.9	6.5	30.1*	-1.7
COc1ccc(C2Nc3ccccc3C(=O)N2Cc2ccccc2)cc1COc1ccc(NC(C)=O)cc1 (stereo not given)	2.9	nt	nt	nt	0.4
Cc1ccc(NC(=S)Nc2ccc(OC(F)F)c(Cl)c2)cc1F	-2.0	0.2	-1.5	65.7*	-1.8
O=c1[nH]c2ccccc2cc1CN(CC1CCCO1)S(=O)(=O)c1ccccc1 (stereo not given)	4.9	-0.3	-17.7	66.0*	-3.5
CCOc1ccccc1C=NNC(=O)C(=O)NN=Cc1ccccc1OCC	-1.8	-0.4	30.0	-4.1	4.4
COc1cc(C2C(C#N)=C(N)N(N(C)C)C3=C2C(=O)CC(C)(C)C3)cc(OC)c1OC (stereo not given)	0.4	-0.9	-2.4	44.3*	-3.9
CN1C(=O)c2cc(NS(C)(=O)=O)ccc2OC[C@H]2O[C@@H](CC(=O)NCc3ccc(-c4ccccc4)cc3)CC[C@@H]21	-3.6	nt	nt	nt	0.0
OCCCc1cn(Cc2ccccc2)c2ccccc12	2.4	nt	1.2	56.2*	-5.3
Cc1ccc(-n2c(SCC(=O)Nc3ccc(S(=O)(=O)Nc4cc(C)nc(C)n4)cc3)nnc2-c2ccncc2)cc1	3.5	nt	nt	nt	-5.5
CC(C)C[C@H](NC1(C(=O)NCCc2c[nH]c3ccccc23)CCC1)C(=O)NCCCc1ccccc1	-8.0	nt	nt	nt	5.1
O=C(O)c1ccccc1NS(=O)(=O)c1cccc(-n2sc3ccccc3c2=O)c1	-4.5	0.0	23.2	33.6*	2.8
CCN(CC)CCCNC(=O)CC1Oc2ccccc2NC1=O (stereo not given)	0.2	nt	nt	nt	5.5
O=S(=O)(c1ccc2c(c1)OCCO2)N(Cc1ccc(F)cc1)Cc1nnc(-c2cccs2)o1	0.1	-2.0	-8.8	42.9*	-0.1
CCn1ccnc1CNCc1cn(-c2cc(C)ccc2C)nc1-c1ccccc1	7.5	-3.6	-3.1	1.2	-2.9
CCOc1ccc(N2CC(C(=O)Nc3cccc(S(=O)(=O)NC4=NCCC4)c3)CC2=O)cc1 (stereo not given)	1.0	-5.5	12.9	44.9*	1.5
Cn1c(NCc2cccc(Br)c2)nc2ccccc21	3.0	-0.6	18.0	3.8	3.5

Source: PubChem BioAssay
